Consider four molecules from paper PMC3334872 (Chemistry & biology, 2012).

In test [1] the target is E7 LxCxE peptide LxCxE peptide (Human papillomavirus type 16) (UniProt P03129). The settings on record: cited from earlier work.
For test [2], the system named is SiHa cells. Kind of test: Flow cytometry, DNA content by propidium iodide staining. Type of test: cell-based, human. The settings on record: 2 µM, 48 hours. The essentials:
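Cells seeded at 1×105 per 60 mm dish; next day test compound or DMSO added for 48 hr. Cells trypsinized, PBS-washed, fixed in 80% ethanol, pelleted 500g 5 min, stained with PI (100 µL 2mg/ml PI plus 10 µg RNase A in 10 mL PBS). DNA content analysed by flow cytometry; apoptotic fraction taken from area under the corresponding histogram region.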

Test [3] deals with T1, GST-pRbABC (residues 376–928) (UniProt P06400 376-928).
T1 sequence (looked up): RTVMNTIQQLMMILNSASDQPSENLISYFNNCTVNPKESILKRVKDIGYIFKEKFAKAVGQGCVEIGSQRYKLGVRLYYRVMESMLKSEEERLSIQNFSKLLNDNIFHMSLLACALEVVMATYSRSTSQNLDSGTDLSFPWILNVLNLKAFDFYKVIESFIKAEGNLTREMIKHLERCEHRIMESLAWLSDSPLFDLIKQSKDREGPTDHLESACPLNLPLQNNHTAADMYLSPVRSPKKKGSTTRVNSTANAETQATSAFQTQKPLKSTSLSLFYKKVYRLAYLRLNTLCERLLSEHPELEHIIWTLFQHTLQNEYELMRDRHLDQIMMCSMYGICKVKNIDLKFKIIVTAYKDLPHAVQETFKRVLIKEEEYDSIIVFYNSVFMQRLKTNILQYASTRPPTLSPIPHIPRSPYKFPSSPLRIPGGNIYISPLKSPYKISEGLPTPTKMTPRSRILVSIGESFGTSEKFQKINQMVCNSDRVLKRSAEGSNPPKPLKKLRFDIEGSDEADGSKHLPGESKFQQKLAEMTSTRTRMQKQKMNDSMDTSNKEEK
Kind of test: ELISA.

Chain of E7 LxCxE peptide LxCxE peptide (Human papillomavirus type 16) (P03129 whole entry, looked up): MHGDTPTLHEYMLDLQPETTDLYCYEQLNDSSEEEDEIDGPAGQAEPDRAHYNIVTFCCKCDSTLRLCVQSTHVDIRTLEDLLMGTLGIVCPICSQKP

Take pRb (from UniProt P06400): the Kd in test [1] is 110 nM.

Molecule `CN[C@@H]1C[C@H]2O[C@@](C)([C@@H]1OC)n1c3ccccc3c3c4c(c5c6ccccc6n2c5c31)C(=O)NC4` [staurosporine, Staurosporine] came in with an apoptotic cells in test [2] of 34.3%.

B1: 6xHis-Ad5E1A_(CR1-3) (residues 36–189) (domain or fragment)
chain: SHFEPPTLHELYDLDVTAPEDPNEEAVSQIFPDSVMLAVQEGIDLLTFPPAPGSPEPPHLSRQPEQPEQRALGPVSMPNLVPEVIDLTCHEAGFPPSDDEDEEGEEFVLDYVEHPGHGCRSCHYHRRNTGDPDIMCSLCYMRTCGMFVYSPVSE
With B1, the binding result in test [3] was “binds”.

B2: 6xHis-HPV1AE7_(CR2-3) (residues 16–93) (domain or fragment)
chain: EPSVLDLDLYCYEEVPPDDIEEELVSPQQPYAVVASCAYCEKLVRLTVLADHSAIRQLEELLLRSLNIVCPLCTLQRQ
Consider B2, for which the binding result in test [3] is recorded as “binds”.
